Data from ChEMBL document CHEMBL4390662, “Design, synthesis and biological evaluation of novel α-acyloxy carboxamides via Passerini reaction as caspase 3/7 activators” (Eur J Med Chem, 2019).
Values after ≈ are worked out from the molar mass of the structure shown. Active and inactive are the calls of the source. The rule behind the calls is not given here.

Assays:
[1] = Selectivity index, ratio of IC50 for human WI38 cells to IC50 for human HepG2 cells; assay type: toxicity; details: WI38 cells versus HepG2 cells, read-out: Ratio IC50
In short: (§1)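 SI calculated as IC50 on normal Wi-38 fibroblasts divided by IC50 on the cancer cell line. Both came from 72 h MTT assays.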

WI-38 = test: Cytotoxicity against human WI38 cells assessed as cell growth inhibition incubated for 72 hrs by MTT assay; assay type: cell-based; details: for IC50: Homo sapiens, WI-38, 72 h; for EC100: human, wi-38, 72 h
In short: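 Wi-38 fibroblasts grown in DMEM with 10% FBS and seeded at 5×10^3 per well. Attachment 24 h, then serial concentrations for 72 h at 37°C, 5% CO2. MTT stock (5 mg/mL) added for 3 h at 37°C, DMSO solubilization, absorbance at 570 nm. IC50 estimated.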

Staphylococcus aureus [2] = test: Antimicrobial activity against Staphylococcus aureus ATCC 25923 incubated for 24 hrs by agar well diffusion assay; assay type: functional
In short: (§2)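 Nutrient agar spread with 100 µL inoculum: bacteria at 1×10^8 CFU/mL, fungi at 1×10^6 CFU/mL. 10 mm wells loaded with 100 µL of compound in DMSO (final 1 mg/mL). Bacteria incubated 24 h at 37 °C, fungi 48 h at 28 °C. Inhibition zones measured in mm. Ciprofloxacin and fluconazole standards at 1 mg/mL, DMSO negative control.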

Pseudomonas aeruginosa = test: Antimicrobial activity against Pseudomonas aeruginosa ATCC 27853 incubated for 24 hrs by agar well diffusion assay; assay type: functional; in short: as §2
Escherichia coli [3] = test: Antimicrobial activity against Escherichia coli ATCC 25922 incubated for 24 hrs by agar well diffusion assay; assay type: functional; in short: as §2
NFS-60 = test: Cytotoxicity against mouse NFS60 cells assessed as cell growth inhibition incubated for 72 hrs by MTT assay; assay type: functional, cell-based; details: NFS-60, 72 h
In short: (§3)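 Cells grown in RPMI-1640 with 10% FBS and seeded at 5×10^3 per well. After 24 h, serial concentrations given for 72 h at 37°C, 5% CO2. Then 5 mg/mL MTT stock added for 3 h, formazan dissolved in DMSO, A570 read. IC50 calculated from the curves.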

[4] = Selectivity index, ratio of IC50 for human WI38 cells to IC50 for human MCF7 cells; assay type: toxicity; details: WI38 cells versus MCF7 cells, read-out: Ratio IC50; in short: as §1
Enterococcus faecalis = test: Antimicrobial activity against Enterococcus faecalis ATCC 29212 incubated for 24 hrs by agar well diffusion assay; assay type: functional; in short: as §2
MCF7 [5] = test: Potency index, ratio of doxorubicin IC50 to test compound IC50 against human MCF7 cells; assay type: functional
MCF7 [6] = test: Cytotoxicity against human MCF7 cells assessed as cell growth inhibition incubated for 72 hrs by MTT assay; assay type: functional, cell-based; details: MCF7, 72 h; in short: as §3
[7] = Selectivity index, ratio of IC50 for human WI38 cells to IC50 for mouse NFS60 cells; in short: as §1
Candida albicans [8] = test: Antimicrobial activity against Candida albicans ATCC 90028 incubated for 48 hrs by agar well diffusion assay; assay type: functional; in short: as §2
HepG2 = test: Cytotoxicity against human HepG2 cells assessed as cell growth inhibition incubated for 72 hrs by MTT assay; assay type: functional, cell-based; details: HepG2, 72 h; in short: as §3
Staphylococcus aureus [9] = test: Antimicrobial activity against Staphylococcus aureus ATCC 25923 incubated for 24 hrs by microdilution assay; assay type: functional
In short: (§4)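 Two-fold serial dilutions of test solutions made in Mueller Hinton broth and inoculated. Incubated at 37°C for 24 h. MIC taken as the lowest concentration with no growth. Ciprofloxacin is the antibacterial reference, fluconazole the antifungal one, and DMSO the blank.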

Escherichia coli [10] = test: Antimicrobial activity against Escherichia coli ATCC 25922 incubated for 24 hrs by microdilution assay; assay type: functional; in short: as §4
Candida albicans [11] = test: Antimicrobial activity against Candida albicans ATCC 90028 incubated for 24 hrs by microdilution assay; assay type: functional; in short: as §4

For `Cc1ccc(C(=O)OC2(C(=O)Nc3ccc([N+](=O)[O-])cc3)CCCCC2)cc1`, the selectivity ratio [1] was 0.522, the IC50 (WI-38) was 32 nM and the EC100 (WI-38) was 0.0064 µM. For the same molecule, the “diameter of the inhibition zone (DIZ)” value (Staphylococcus aureus [2]) was “inactive”, the “diameter of the inhibition zone (DIZ)” value (Pseudomonas aeruginosa) was “inactive” and the “diameter of the inhibition zone (DIZ)” value (Escherichia coli [3]) was “inactive”. The IC50 (NFS-60) was 45.4 nM, the selectivity ratio [4] was 3.27 and the “diameter of the inhibition zone (DIZ)” value (Enterococcus faecalis) was “inactive”. The “Ratio IC50” value (MCF7 [5]) was 2 - 4, the IC50 (MCF7 [6]) was 9.8 nM and the “Ratio IC50” value [7] was 0.704. The “diameter of the inhibition zone (DIZ)” value (Candida albicans [8]) was “inactive” and the IC50 (HepG2) was 61.2 nM.

For `O=C1OC2(CCCCC2)C(=O)N1c1ccc([N+](=O)[O-])cc1`, the selectivity ratio [1] was 3.72, the MIC (Staphylococcus aureus [9]) was “inactive” and the IC50 (WI-38) was 35 nM. The EC100 (WI-38) was 0.006 µM, the “diameter of the inhibition zone (DIZ)” value (Staphylococcus aureus [2]) was “inactive” and the “diameter of the inhibition zone (DIZ)” value (Pseudomonas aeruginosa) was 15 mm. For the same molecule, the “diameter of the inhibition zone (DIZ)” value (Escherichia coli [3]) was 15 mm, the MIC (Escherichia coli [10]; ATCC 25922, 24 h) was 3530 µM (≈ 1020 µg/mL) and the MIC (Candida albicans [11]) was “inactive”. For the same molecule, the IC50 (NFS-60) was 8.98 nM, the selectivity ratio [4] was 5.38 and the “diameter of the inhibition zone (DIZ)” value (Enterococcus faecalis) was “inactive”. The “Ratio IC50” value (MCF7 [5]) was 2 - 4, the IC50 (MCF7 [6]) was 6.5 nM and the “Ratio IC50” value [7] was 3.897. The “diameter of the inhibition zone (DIZ)” value (Candida albicans [8]) was “inactive” and the IC50 (HepG2) was 9.4 nM.

Molecule `CCOC1(Nc2ccc([N+](=O)[O-])cc2)C(=O)c2ccccc2C1=O` has a selectivity ratio [1] of 1.21, an MIC (Staphylococcus aureus [9]; ATCC 25923, 24 h) of 1570 µM (≈ 512 µg/mL) and an IC50 (WI-38) of 47 nM. The EC100 (WI-38) was 0.0285 µM, the “diameter of the inhibition zone (DIZ)” value (Staphylococcus aureus [2]) was 12 mm and the “diameter of the inhibition zone (DIZ)” value (Pseudomonas aeruginosa) was 16 mm. For the same molecule, the “diameter of the inhibition zone (DIZ)” value (Escherichia coli [3]) was “inactive”, the MIC (Escherichia coli [10]) was “inactive” and the MIC (Candida albicans [11]) was “inactive”. The IC50 (NFS-60) was 27.8 nM, the selectivity ratio [4] was 1.35 and the “diameter of the inhibition zone (DIZ)” value (Enterococcus faecalis) was 13 mm. The IC50 (MCF7 [6]) was 34.9 nM, the “Ratio IC50” value [7] was 1.69 and the “diameter of the inhibition zone (DIZ)” value (Candida albicans [8]) was “inactive”. The IC50 (HepG2) was 38.9 nM.
